Measured values from ChEMBL document CHEMBL1126782, “Synthesis and pharmacological evaluation of 1-phenyl-3-amino-1,2,3,4-tetrahydronaphthalenes as ligands for a novel receptor with sigma-like neuromodulatory activity” (J Med Chem, 1993).

Experiments:
[1] = molecular target: Tyrosine 3-monooxygenase (Rattus norvegicus) (UniProt P04177); assay: Tyrosine hydroxylase activity at 0.1 uM in rat striatal minces; format: functional
D(2) dopamine receptor [2] = molecular target: T1, D(2) dopamine receptor (Rattus norvegicus, UniProt P61169); assay: Binding affinity against dopamine receptor D2 from rat striatal homogenates using [3H]YM-09151-2
T1 sequence (P61169 whole entry): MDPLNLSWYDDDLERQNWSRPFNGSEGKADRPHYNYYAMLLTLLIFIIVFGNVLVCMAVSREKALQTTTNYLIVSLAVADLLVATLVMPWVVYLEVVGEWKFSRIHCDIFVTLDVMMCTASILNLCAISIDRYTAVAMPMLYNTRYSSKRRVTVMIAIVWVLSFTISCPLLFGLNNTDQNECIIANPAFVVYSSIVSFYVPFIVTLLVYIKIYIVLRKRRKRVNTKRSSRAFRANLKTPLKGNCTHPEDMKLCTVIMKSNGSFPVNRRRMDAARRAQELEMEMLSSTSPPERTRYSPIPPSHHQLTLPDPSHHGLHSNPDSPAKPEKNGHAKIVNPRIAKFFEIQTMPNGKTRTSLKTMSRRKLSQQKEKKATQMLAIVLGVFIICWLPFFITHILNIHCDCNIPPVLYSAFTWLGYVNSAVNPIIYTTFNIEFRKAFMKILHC
In short: (§1)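 Competition binding with rat striatal homogenates in Tris-HCl, pH 7.4, containing 150 mM NaCl at 30 °C. […] Nonspecific binding was defined by (+)-butaclamol. Six or more concentrations bracketing the IC50 were run in duplicate, with three replications. IC50 values came from curve fitting.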

D(1A) dopamine receptor [3] = molecular target: T2, D(1A) dopamine receptor (Rattus norvegicus, UniProt P18901); assay: Binding affinity against dopamine receptor D1 from rat striatal homogenates, using [3H]SCH-23390 as radioligand.
T2 sequence (P18901 whole entry): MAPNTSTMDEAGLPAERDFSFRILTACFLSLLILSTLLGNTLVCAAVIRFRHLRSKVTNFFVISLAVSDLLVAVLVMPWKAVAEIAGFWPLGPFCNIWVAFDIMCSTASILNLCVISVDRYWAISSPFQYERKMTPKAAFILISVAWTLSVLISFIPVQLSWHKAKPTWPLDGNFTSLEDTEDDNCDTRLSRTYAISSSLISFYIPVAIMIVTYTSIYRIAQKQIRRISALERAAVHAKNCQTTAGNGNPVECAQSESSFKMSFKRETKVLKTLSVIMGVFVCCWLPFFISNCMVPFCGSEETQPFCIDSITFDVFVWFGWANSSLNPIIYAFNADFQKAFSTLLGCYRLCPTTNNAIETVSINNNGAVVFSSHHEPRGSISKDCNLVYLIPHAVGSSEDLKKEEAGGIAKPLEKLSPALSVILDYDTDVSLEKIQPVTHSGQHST
In short: (§2)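 Competition binding with rat striatal homogenates in Tris-HCl, pH 7.4, with 150 mM NaCl at 30 °C. […] Nonspecific binding was defined by 0.3 μM cis-(Z)-flupenthixol. Six or more concentrations bracketing the IC50 were run in duplicate, with three replications. IC50 values came from curve fitting.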

D(1A) dopamine receptor [4] = molecular target: T2, D(1A) dopamine receptor; assay: Binding affinity against dopamine receptor D1 from rat striatal homogenates, using [3H]SCH-23,390 as radioligand; in short: as §2
[5] = molecular target: Tyrosine 3-monooxygenase (Rattus norvegicus) (UniProt P04177); assay: Tyrosine hydroxylase activity at 0.1 uM in rat striatal minces; effect blocked by BMY-14802; format: functional
D(2) dopamine receptor [6] = molecular target: T1, D(2) dopamine receptor; assay: Binding affinity against dopamine receptor D2 from rat striatal homogenates, using [3H]YM-09151-2 as radioligand; in short: as §1
[7] = molecular target: Tyrosine 3-monooxygenase (Rattus norvegicus) (UniProt P04177); assay: Tyrosine hydroxylase activity at 0.1 uM in rat striatal minces; effect not blocked by BMY-14802; format: functional
[8] = molecular target: Tyrosine 3-monooxygenase (Rattus norvegicus) (UniProt P04177); assay: Tyrosine hydroxylase activity at 0.1 uM in rat striatal minces; effect not blocked bt BMY-14802; format: functional

Sequence of Tyrosine 3-monooxygenase (Rattus norvegicus) (P04177 whole entry): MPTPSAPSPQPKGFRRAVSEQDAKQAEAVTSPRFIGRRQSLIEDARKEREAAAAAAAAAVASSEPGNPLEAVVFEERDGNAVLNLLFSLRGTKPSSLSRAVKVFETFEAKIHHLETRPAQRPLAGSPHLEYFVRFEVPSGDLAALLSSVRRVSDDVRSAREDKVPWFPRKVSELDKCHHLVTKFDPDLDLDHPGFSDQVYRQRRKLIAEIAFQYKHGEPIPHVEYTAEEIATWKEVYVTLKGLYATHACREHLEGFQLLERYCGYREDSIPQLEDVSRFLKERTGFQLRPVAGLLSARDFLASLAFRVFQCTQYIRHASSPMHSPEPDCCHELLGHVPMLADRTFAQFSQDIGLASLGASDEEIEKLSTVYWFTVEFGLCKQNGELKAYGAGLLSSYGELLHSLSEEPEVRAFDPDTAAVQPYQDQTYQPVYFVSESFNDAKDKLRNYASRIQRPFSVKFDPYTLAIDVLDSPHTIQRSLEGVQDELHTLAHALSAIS

SMILES | Control [1] [%] | IC50 (D(2) dopamine receptor [2]) [µM] | IC50 (D(1A) dopamine receptor [3]) [µM] | also measured
CN(C)C1Cc2cc(O)c(O)cc2C(c2ccccc2)C1 (cis isomer) [listing 1 of 2 here] | 100 | – | – | –
NC1Cc2cc(O)c(O)cc2C(c2ccccc2)C1 (trans isomer) [listing 1 of 2 here] | – | > 30 | > 30 | –
CN(C)C1Cc2ccccc2C(c2ccccc2)C1 (configuration not stated) | 101 | – | – | –
C=CCN(CC=C)C1Cc2ccccc2C(c2ccccc2)C1 (configuration not stated) | 104 | 4 | 10 | –
CN(C)[C@H]1Cc2cc(Cl)c(O)cc2[C@H](c2ccccc2)C1 | – | 4.13 | – | IC50 (D(1A) dopamine receptor [4]): 1.89 µM; Control [5]: 128%
CCN(CC)C1Cc2ccccc2C(c2ccccc2)C1 (trans isomer) | 95 | – | – | –
CN(C)C1Cc2cc(O)c(O)cc2C(c2ccccc2)C1 (cis isomer) [listing 2 of 2 here] | – | > 5 | > 1 | –
C=CCNC1Cc2ccccc2C(c2ccccc2)C1 (trans isomer) | 102 | 6 | 10 | –
CN(C)C1Cc2cc(O)c(O)cc2C(c2ccccc2)C1 (trans isomer) [listing 1 of 2 here] | – | > 5 | > 10 | –
CNC1Cc2cc(Cl)c(O)cc2C(c2ccccc2)C1 (trans isomer) | 99 | – | – | IC50 (D(1A) dopamine receptor [4]): 0.849 µM; IC50 (D(2) dopamine receptor [6]): 10 µM
C=CCN(C)C1Cc2ccccc2C(c2ccccc2)C1 (configuration not stated) | 72 | – | – | –
CN(C)C1Cc2cc(Cl)c(O)cc2C(c2ccccc2)C1 (cis isomer) | 94 | – | – | –
CN(C)C1Cc2cc(O)c(O)cc2C(c2ccccc2)C1 (trans isomer) [listing 2 of 2 here] | – | – | – | Control [7]: 75%
NC1Cc2ccccc2C(c2ccccc2)C1 (trans isomer) | 86 | > 10 | > 10 | –
CN(C)[C@H]1CCc2ccccc2[C@H]1c1ccccc1 | 111 | – | – | –
NC1Cc2cc(O)c(O)cc2C(c2ccccc2)C1 (cis isomer) [listing 1 of 2 here] | 95 | – | – | –
NC1Cc2cc(O)c(O)cc2C(c2ccccc2)C1 (trans isomer) [listing 2 of 2 here] | – | – | – | Control [8]: 71%
NC1Cc2cc(O)c(O)cc2C(c2ccccc2)C1 (cis isomer) [listing 2 of 2 here] | – | > 10 | > 30 | –
